Sampled rows, rich in hits. Any-hit rate of the full collection: about 2.9%.
RanGTP-Impb inh = disruptors of Ran-importin-beta complex formation – biochemical, FRET, CFP-Ran, YFP-importin-beta, homogeneous, primary screen | cell-free CFP-Ran/YFP-importin-beta FRET ratio | inhibition, % (test concentration not listed) | 1.1% of 300,000 active | AID 2216;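 active means more than half of the replicate wells show a fall in the fluorescence ratio signal beyond about 16%, limit read from the data, passing the limit was not always enough; inconclusive means exactly half of the replicate wells pass the set limit; inactive means fewer than half of replicates pass the limit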;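 further: 0% = DMSO wells and 100% = Ran loaded with GDP instead of GTP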
AI-2 QS modul = modulators of Vibrio harveyi AI-2 quorum sensing system; Vibrio harveyi JMH597 AI-2 luminescence/OD600 ratio, 9 h; hits give low values; strain lacks LuxN and CqsS sensors; 0 = neutral-control median; activity change, % at 7.5 µM; 0.4% of 300,000 active; AID 2094; in the data active means activity change below about -75%, passing the limit was not always enough; inconclusive means no clear call, values can overlap the other calls;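 further: luminescence divided by OD600 gain over 9 h not by final OD600 alone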
proKLK7 act = activators of human kallikrein-7 zymogen | P49862 | 0.9% of 370,000 active | activation, % at 7 µM | purified proKLK7, EDANS-DABCYL substrate fluorescence; 100% is mature enzyme control, 0% vehicle;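 active means activation above the mean of all tested compounds plus 3 SD, computed per campaign excluding outliers beyond control limits, cut at about 13% in these data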
Runt-CBFb FRET = Runt domain-CBFb interaction inhibition; AID 1496; 0.46% of 220,000 active; Q01196+Q13951; inhibition, % at 20 µM; Cerulean-Runt/Venus-CBFb FRET ratio 530/480, 1 h;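 active means inhibition over about 50% at 20 µM in the single-dose screen, limit read from the data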;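 further: 0% = DMSO wells and 100% = excess unlabeled CBFb competitor control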
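Schedule: protein complex preformed 1 h, compound exposure 1 h, room temperature, dark; test system: Cerulean-labeled Runt domain protein; amount: 100 nM per protein; buffer or medium: Tris 50 mM pH 7.5, KCl, K2SO4, 0.01% BSA; read-out: loss of energy transfer signal; detection: FRET fluorescence; controls: 5 µM unlabeled CBFb as full-inhibition high control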
Wee1 stabilizer = human Wee1 degradation inhibition, primary screen; P30291; HeLa Luc-Wee1K328M stability, luciferase luminescence; 100% = proteasome inhibitor MG132 effect; reporter increase, % at 5 µM; 1.2% of 220,000 active; AID 1321;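 active means activation above the mean of all tested compounds plus 3 SD, set per screening run, cut at about 8.8% in these data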;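 further: cells exposed to compound for 20 h before luminescence read; 0% = DMSO alone and 100% = MG132 at 30 µM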
Target sequence (P30291 whole entry K328M): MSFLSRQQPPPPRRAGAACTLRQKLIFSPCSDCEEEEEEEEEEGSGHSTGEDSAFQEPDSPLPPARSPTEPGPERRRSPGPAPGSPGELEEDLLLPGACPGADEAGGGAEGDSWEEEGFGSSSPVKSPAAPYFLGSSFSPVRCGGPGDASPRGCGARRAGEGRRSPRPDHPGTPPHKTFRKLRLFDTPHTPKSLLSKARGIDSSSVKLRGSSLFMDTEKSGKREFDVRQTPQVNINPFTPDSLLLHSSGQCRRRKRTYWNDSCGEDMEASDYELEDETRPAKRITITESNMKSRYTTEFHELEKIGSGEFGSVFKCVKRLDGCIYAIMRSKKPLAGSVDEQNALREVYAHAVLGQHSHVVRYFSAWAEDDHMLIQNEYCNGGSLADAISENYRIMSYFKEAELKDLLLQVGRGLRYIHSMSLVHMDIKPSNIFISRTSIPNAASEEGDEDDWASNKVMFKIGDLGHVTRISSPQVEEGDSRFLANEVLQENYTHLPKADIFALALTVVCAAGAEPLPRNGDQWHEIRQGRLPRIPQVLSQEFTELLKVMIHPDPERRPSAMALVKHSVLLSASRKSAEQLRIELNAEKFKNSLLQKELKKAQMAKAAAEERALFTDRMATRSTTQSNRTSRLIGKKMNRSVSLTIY
Runt-SMMHC FRET = blocks binding of human RUNX1 Runt domain to CBFb-SMMHC | AID 1434 | Q01196+Q13951 | 0.74% of 220,000 active | Cerulean-Runt/Venus-CBFb-SMMHC FRET ratio 530/480, 1 h | inhibition, % at 20 µM;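 active means mean inhibition across duplicate retests at 20 µM reaching about 50%, limit read from the data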;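 further: 0% = DMSO wells and 100% = wells with excess untagged CBFb-SMMHC; inhibitors lower the FRET ratio by blocking Runt binding to CBFb-SMMHC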
* hit, by the source's call; ? = inconclusive; nt = no result shown.

SMILES	RanGTP-Impb inh	AI-2 QS modul	proKLK7 act	Runt-CBFb FRET	Wee1 stabilizer	Runt-SMMHC FRET
Fc1ccc(-c2ccnc3nc(N4CCOCC4)nn23)cc1	2	12	22*	0	-2	6
CC(C)c1ccc(NC(=O)CSc2n[nH]c(=O)n2-c2ccc3c(c2)OCCO3)cc1	-3	14	0	2	2	-6
O=C(c1ccc(Cl)cc1)[C@@H]1[C@@H]2C(=O)N(c3cccc4ccccc34)C(=O)[C@@H]2C2c3ccccc3C=NN21 (some centres not stated)	-6	12	0	-7	7	-8
CCN(CC(=O)NCCc1ccc(S(N)(=O)=O)cc1)Cc1ccccc1	4	26	0	nt	nt	nt
CN(C)CCC(O)(c1ccccc1)c1ccccc1	1	24	nt	0	-4	0
CCN(Cc1ccccc1)c1ccc(/C=N/N=C(N)N)cc1	38*	27	3	-3	-2	6
CC(CCc1ccc(O)cc1)NCCc1ccc(O)c(O)c1 (configuration not stated)	40*	22	1	nt	nt	nt
CCC(C)NC(=O)CC(NS(=O)(=O)c1ccc(NC(C)=O)cc1)C(C)C (configuration not stated)	4	17	0	0	9.8*	0
Cc1nn(CC(C)C)c2sc(C(=O)NC3CC(C)(C)NC(C)(C)C3)cc12	-2	15	0	nt	nt	nt
CN(C)Cc1ccccc1Sc1ccc2c(c1)CCCC2	3	20	1	nt	nt	nt
Cc1ccc(S(=O)(=O)c2nnn(-c3cccc(F)c3)c2N)cc1	2	-97*	0	-2	0	-7
CCOc1ccc(OCC(=O)Nc2cccc(S(=O)(=O)NC3=NCCC3)c2)cc1	nt	nt	1	nt	nt	nt
COc1ccc(C(C)=O)cc1COC(=O)c1c(C)noc1C	0	3	1	-2	1	-1
Cn1cccc1-c1nc2ccc(NC(=O)c3ccc([N+](=O)[O-])cc3)cc2[nH]1	0	5	-1	5	1	-1
CN(C)[C@H]1CCN(c2ccc3c(c2)O[C@@H]2CCN(C2)S3(=O)=O)C1	nt	nt	0	nt	nt	nt
CCOC(=O)c1cc2c(=O)n3ccccc3nc2n(Cc2ccccc2)c1=N	188*	23	12	18	-2	63*
COC(=O)COc1ccccc1C(N)=O	?	12	0	0	0	1
Cc1cc(N2CCOCC2)n2nc(C)c(-c3ccccc3)c2n1	nt	nt	0	86*	-3	136
COc1ccc(CNC(=O)C2CCCN(C(=O)Nc3ccc(OC)cc3)C2)cc1 (configuration not stated)	-1	4	0	nt	nt	nt
CCCCOC(=O)C(C#N)c1nc2ccccc2nc1N1CCN(Cc2ccc3c(c2)OCO3)CC1 (configuration not stated)	nt	18	0	43	1	75*
Cc1nc(N)c(C#N)c(-c2ccccc2)c1C	2	-5	0	-1	2	2
O=C1c2ccccc2C2Cc3nnccc3CN12 (configuration not stated)	nt	nt	0	nt	nt	nt
COc1cc(CC(=O)OCC(=O)Nc2ccc(S(=O)(=O)N3CCCC3)cc2)cc(OC)c1OC	1	22	0	0	1	6
COCCCNc1nc2c(-c3cccc(C)c3)nnn2c2ccccc12	?	9	1	-4	49*	-1
O=c1cc(NCc2ccccc2)nc2n1CCCS2	20*	25	0	-4	2	1
SMILES	RanGTP-Impb inh	AI-2 QS modul	proKLK7 act	Runt-CBFb FRET	Wee1 stabilizer	Runt-SMMHC FRET
CCOc1ccc(OCc2ccc(C(=O)N/N=C(\C)c3ccccn3)cc2)cc1	8	35	-1	-1	9.6*	0
CCOC(=O)C1=C(O)/C(=C\c2ccc(CNS(=O)(=O)c3ccc(Br)cc3)o2)N=C1C	8	9	1	2	-2	-37
O=C(Nc1ccc(F)cc1)Nc1c(-c2ccccc2)nc2ncccn12	nt	nt	8	nt	nt	nt
Clc1cccc(Cl)c1CSc1nnc(CN2CCOCC2)n1-c1ccccc1	0	6	0	2	11*	-3
O=C(C1=C(O)C(=O)N(CCN2CCOCC2)C1c1ccccn1)c1cccs1 (configuration not stated)	26*	9	0	12	-1	13
CC[C@]12c3[nH]c4ccccc4c3CCN1C(=O)C(CC(=O)NCc1ccco1)C[C@@H]2C(=O)N1CCN(C(=O)c2ccco2)CC1 (some centres not stated)	nt	nt	0	nt	nt	nt
Cc1c(O)ccc2c(CN(C)Cc3ccccc3)cc(=O)oc12	23*	10	-74	46	-1	81*
Cc1ccc2nc3c(cc(C(=O)NC4CCCC4)c(=N)n3CCCn3ccnc3)c(=O)n2c1	156*	12	nt	nt	0	nt
CCN(CC)S(=O)(=O)c1cccc(NC(=O)CSc2nnc(N)s2)c1	30*	15	0	0	-1	-2
O=C(Nc1ccc(C(=O)O)cc1)/C(=C\C=C\c1ccccc1)NC(=O)c1ccccc1Br	6	29	1	nt	nt	nt
COc1ccccc1C(=O)NC1CCCCN(Cc2cccc(C(F)(F)F)c2)C1=O (configuration not stated)	nt	nt	0	nt	nt	nt
COc1ccc(-n2c(N)c(C(=O)NCC3CCCO3)sc2=S)cc1 (configuration not stated)	-4	3	0	2	10*	-3
CCOC(=O)c1c(NC(=O)Nc2ccc(C)cc2)sc2c1CCN(C)C2	9	1	3	22	10*	13
CC(C)NC(=O)C1CCN(C(=O)c2ccc(-c3ccccc3)cc2)CC1	6	22	-1	1	11*	0
O=C(c1ccncc1)N1CC[C@H]2[C@H](CCCN2Cc2ccccc2)C1	nt	nt	0	nt	nt	nt
O=C(COC(=O)c1cc(Br)ccc1Cl)NC1CCCC1	0	6	0	-3	-1	0
N=c1c(C(=O)NCC2CCCO2)cc2c(=O)n3ccccc3nc2n1Cc1ccccc1Cl (configuration not stated)	188*	17	-6	nt	nt	nt
CCOc1cc(NC(=O)C2CC2)c(OCC)cc1NC(=O)CCn1nnc2ccccc21	2	1	0	2	0	11
Cc1ccc(NC(=O)COC(=O)c2cc(Cl)ccc2[N+](=O)[O-])cc1	1	-92*	0	-2	-1	-4
CCC(=O)Nc1cccc(-n2nnnc2SCC(=O)N2CCCCC2)c1	-3	8	0	1	-1	-3
